We go through 16 compounds from ChEMBL document CHEMBL1275391, “Design, synthesis, and preclinical evaluation of new 5,6- (or 6,7-) disubstituted-2-(fluorophenyl)quinolin-4-one derivatives as potent antitumor agents” (J Med Chem, 2010).

Active and inactive are the calls of the source. The rule behind the calls is not given here. A value given as a limit tells only on which side of the number the result lay.

One series has as its system NCI-H460. The series is described as follows: Cytotoxicity against human H460 cells after 48 hrs by MTT assay. The series is classed as functional, cell-based. As to conditions: NCI-H460, 48 h. The essentials:
(§1)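 Cells exposed to a range of compound concentrations for 48 h, washed once with PBS, then incubated with MTT for 2 h. Formazan dissolved in DMSO and absorbance read at 570 nm. IC50 taken as the concentration giving 50% inhibition of proliferation.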

The subject of a further series is HCT-116. Nature of the series: Cytotoxicity against human HCT116 cells after 48 hrs by MTT assay. The series is classed as functional, cell-based. As to conditions: HCT-116, 48 h. The essentials: as §1
A general note: Formazan colour is commonly taken as a measure of viable cells.

For another series, the system named is HL-60. Nature of the series: Cytotoxicity against human HL60 cells after 48 hrs by MTT assay. As to conditions: HL-60, 48 h. Type of series: functional, cell-based. The essentials:
as §1

A short description of series [1]: Cytotoxicity against human Hep3B cells after 48 hrs by MTT assay. The series is classed as functional, cell-based, Hep 3B2. The method, boiled down: as §1
Series [2] deals with Hep 3B2. The series is described as follows: Antitumor activity against human Hep3B cells xenografted in BALB/c nude mouse assessed as inhibition of tumor growth administered at 7.5 mg/kg, po qd for 5 times per week for 4 weeks. Type of series: functional, organism-based. Details: dose 7.5 mg/kg. The essentials: (§2)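 Male Balb/c nude mice, 4-6 weeks, 18-20 g; 2 × 10^6 Hep3B cells in 0.1 mL injected subcutaneously into right flank. Dosing began when tumors exceeded 100 mm3 (day 0), given po or iv once daily, 5 days/week for 4 weeks, stopped day 28. Tumor volume (length × width² × 0.5) and body weight recorded every 7 days; T/C = (Tn − T0)/(Cn − C0) × 100%.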
On the technique in general: A xenograft is tissue or cells of one species grown in another, often human tumour cells in immunodeficient mice.

In series [3] the test system is Hep 3B2. The series is described as follows: Antitumor activity against human Hep3B cells xenografted in BALB/c nude mouse assessed as inhibition of tumor growth administered at 7.5 mg/kg, po qd for 5 times per week for 4 weeks.
Series [4] concerns Hep 3B2. The series is described as follows: Antitumor activity against human Hep3B cells xenografted in BALB/c nude mouse assessed as inhibition of complete tumor growth administered at 30 mg/kg, po qd for 5 times per week for 4 weeks. The series is classed as functional, organism-based. Also on record: dose 30 mg/kg. The essentials:
as §2

The test system of series [5] is Hep 3B2. Nature of the series: Antitumor activity against human Hep3B cells xenografted in po dosed BALB/c nude mouse assessed as inhibition of tumor growth administered qd for 5 times per week for 4 weeks measured on day 28. Type of series: functional, organism-based. The essentials:
as §2

Series [6] deals with Hep 3B2. The series is described as follows: Antitumor activity against human Hep3B cells xenografted in BALB/c nude mouse assessed as inhibition of tumor growth administered at 7.5 to 30 mg/kg, po qd for 5 times per week for 4 weeks. Type of series: functional, organism-based. As to conditions: TDE = time-dependent effect. The essentials:
as §2

The test system of series [7] is Hep 3B2. Nature of the series: Antitumor activity against human Hep3B cells xenografted in BALB/c nude mouse assessed as inhibition of tumor growth administered at 7.5 to 30 mg/kg, iv qd for 5 times per week for 4 weeks. As to conditions: TDE = time-dependent effect. Type of series: functional, organism-based. The essentials:
as §2

In series [8] the test system is Hep 3B2. Nature of the series: Antitumor activity against human Hep3B cells xenografted in iv dosed BALB/c nude mouse assessed as inhibition of tumor growth administered qd for 5 times per week for 4 weeks measured on day 28. Type of series: functional, organism-based. The essentials: as §2
A further series concerns Mus musculus. Nature of the series: Toxicity in human Hep3B cells xenografted BALB/c nude mouse assessed as change in body weight at 7.5 to 30 mg/kg, po qd for 5 times per week for 4 weeks measured on day 28. Type of series: organism-based, Hep 3B2. Details: dose 7.5-30 mg/kg, route oral. As to conditions: in vivo, 672 h. The method, boiled down: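 Male Balb/c nude mice, 4-6 weeks old and 18-20 g, were housed under SPF conditions. Each received 2 × 10^6 Hep3B cells in 0.1 mL s.c. into the right flank. Once tumors exceeded 100 mm3 (day 0), animals were grouped and dosed orally once daily, 5 days/week for 4 weeks. Body weight and tumor size were recorded every 7 days up to day 28.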

In the case of `COc1cc2c(=O)cc(-c3ccc(F)cc3)[nH]c2cc1O`, the IC50 was above 100 µM in the series with NCI-H460, above 100 µM in the series with HCT-116, 38.2 µM with HL-60 and above 100 µM in series [1].
As to `COc1cc2c(=O)cc(-c3cccc(F)c3)[nH]c2cc1O`, the half-maximal inhibitory concentration (IC50) with NCI-H460 was 4.8 µM; with HCT-116 it was 1.1 µM; in the series on HL-60, 0.9 µM; in series [1], 5.3 µM.
Consider `O=c1cc(-c2cccc(F)c2)[nH]c2ccc(O)c(O)c12`, for which the half-inhibitory concentration (IC50) in the series with NCI-H460 amounted to 6.1 µM; with HCT-116, 8.2 µM; in the series with HL-60, 0.3 µM; in [1] it was 6.9 µM.
In the same order, the values of `COc1ccc2[nH]c(-c3ccc(F)cc3)cc(=O)c2c1OC` are above 20 µM, above 20 µM, 2 µM and above 20 µM.
For `COc1ccc2[nH]c(-c3ccccc3F)cc(=O)c2c1OC`, the IC50 with NCI-H460 is above 20 µM; in the series with HCT-116, above 20 µM; in the series with HL-60, 3.7 µM; in [1], above 20 µM.
As to `O=c1cc(-c2ccc(F)cc2)[nH]c2ccc(O)c(O)c12`, the IC50 in the series with NCI-H460 was 100 µM; with HCT-116 it was above 100 µM; in the series on HL-60 it was 38.6 µM; in [1], 100 µM.
Consider `O=c1cc(-c2ccccc2F)[nH]c2ccc(O)c(O)c12`, for which the concentration for half-maximal inhibition (IC50) in the series with NCI-H460 turned out to be 4.1 µM; with HCT-116, 0.6 µM; with HL-60, 0.5 µM; in series [1], 3.9 µM.
On to `COc1ccc2[nH]c(-c3ccccc3F)cc(=O)c2c1O`, for which the half-maximal inhibitory concentration (IC50) turned out to be 0.11 µM with NCI-H460, 0.05 µM with HCT-116, 0.07 µM in the series on HL-60 and 0.05 µM in series [1].
`COc1ccc2[nH]c(-c3cccc(F)c3)cc(=O)c2c1OP(=O)([O-])[O-].[Na+].[Na+]`: the result in the series on Hep 3B2 [2], with Hep 3B2 [3] and with Hep 3B2 [4] was Active. Further, the Activity result with Hep 3B2 [5] is “Dose-dependent effect”; with Hep 3B2 [6], “tde”; in the series with Hep 3B2 [7] it was “tde”; with Hep 3B2 [8], “Dose-dependent effect”; in the series with Mus musculus, “Non-toxic”.
`O=c1cc(-c2ccc(F)cc2)[nH]c2ccc3c(c12)OCO3`: the IC50 (in the series on NCI-H460; in the series with HCT-116; in the series on HL-60; in series [1]) was above 10 µM each time.
Turning to `O=c1cc(-c2ccccc2F)[nH]c2cc3c(cc12)OCO3`, the IC50 stood at 0.14 µM in the series on NCI-H460, 0.15 µM with HCT-116, 0.08 µM in the series on HL-60 and 0.13 µM in [1].
In the case of `O=c1cc(-c2cccc(F)c2)[nH]c2ccc3c(c12)OCO3`, the IC50 worked out at 3.2 µM with NCI-H460, 2.5 µM with HCT-116, 0.7 µM in the series on HL-60 and 2.4 µM in series [1].
As to `COc1ccc2[nH]c(-c3ccc(F)cc3)cc(=O)c2c1O`, the IC50 in the series with NCI-H460 was 8.8 µM; in the series on HCT-116 it was 2.4 µM; in the series on HL-60, 1.8 µM; in [1], 11 µM.
Taken in the same sequence, the figures for `COc1ccc2[nH]c(-c3cccc(F)c3)cc(=O)c2c1OC` were 3.5 µM, 1.2 µM, 1.3 µM and 2.6 µM.
For `COc1cc2c(=O)cc(-c3ccccc3F)[nH]c2cc1O`, the IC50 in the series with NCI-H460 came out at 4.4 µM; with HCT-116, 5.8 µM; with HL-60, 1.3 µM; in [1] it was 5.3 µM.
Take `O=c1cc(-c2ccccc2F)[nH]c2ccc3c(c12)OCO3`: the concentration for half-maximal inhibition (IC50) worked out at 4.5 µM with NCI-H460, 2.1 µM with HCT-116, 1 µM in the series on HL-60 and 1.9 µM in series [1].

As usually defined, the IC50 is the concentration that inhibits the measured activity by half.
